# ChEMBL document CHEMBL4033788, “Novel Ligustrazine-Based Analogs of Piperlongumine Potently Suppress Proliferation and Metastasis of Colorectal Cancer Cells in Vitro and in Vivo” (J Med Chem, 2018)
# The source made the active and inactive calls. No cut-off for these calls is given here.
# What was measured:
# [1] = tested on: SW-620; assay: Antiproliferative activity against human SW620 cells after 72 hrs by MTT assay; assay type: functional, cell-based; conditions: SW-620, 72 h
# Summary of the method: (§1)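 Cells grown in RPMI 1640 with 10% FBS in 96-well plates overnight, then exposed to test agents in triplicate for 72 h. MTT (5 mg/mL stock) added for the last 4 h, formazan dissolved in DMSO, absorbance read at 570 nm. Inhibition = (1 − OD treated/OD control) × 100%.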
# [2] = tested on: HCT-116; assay: Cytotoxicity against human HCT116 cells at 2 to 50 nM after 24 to 48 hrs in presence of TGF-beta1 by MTT assay; assay type: cell-based; conditions: hct-116, 0.05 µM
# Summary of the method: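 HCT-116 cells exposed to TGF-β1 (10 ng/mL) alone or combined with test agent at 2, 10 or 50 nM for 24, 48 or 72 h. Viability read by MTT (formazan in DMSO, 570 nm).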
# [3] = tested on: HCT-116; assay: Antitumor activity against human HCT116 cells xenografted in BALB/c nude mouse assessed as tumor growth inhibition at 5 mg/kg, ip administered daily for 21 consecutive days relative to control; assay type: functional; conditions: HCT-116, ip, read-out: TGI
# Summary of the method: (§2)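 Male BALB/c nude mice, 3–5 weeks old, inoculated subcutaneously with 1 × 10^7 HCT-116 cells. At about 75 mm³ tumor volume, randomized (n = 8/group) and dosed intraperitoneally daily. Volume by caliper as d² × D/2. At the end, tumors excised and weighed; inhibition = (Wcontrol − Wtreated)/Wcontrol × 100%.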
# [4] = tested on: U-87 MG; assay: Antiproliferative activity against human U87MG cells after 72 hrs by MTT assay; assay type: functional, cell-based, U-87MG ATCC; summary of the method: as §1
# [5] = tested on: HT-29; assay: Antiproliferative activity against human HT-29 cells after 72 hrs by MTT assay; assay type: functional, cell-based; conditions: HT-29, 72 h; summary of the method: as §1
# [6] = Induction of ROS accumulation in human CCD-841 cells at 10 uM after 3 hrs by DCFH-DA staining-based fluorescence microscopic analysis; assay type: cell-based; conditions: ccd-841, 3 h
# Summary of the method: (§3)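 HCT-116 or CCD-841 cells treated at 10 μM for 3 h, stained with DCFH-DA, and imaged by fluorescence microscopy for green-fluorescent cells.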
# [7] = tested on: HCT-116; assay: Antiproliferative activity against human HCT116 cells after 72 hrs by MTT assay; assay type: functional, cell-based; conditions: HCT-116, 72 h; summary of the method: as §1
# [8] = tested on: K562; assay: Antiproliferative activity against human K562 cells after 72 hrs by MTT assay; assay type: functional, cell-based; conditions: K562, 72 h; summary of the method: as §1
# [9] = tested on: HCT-116; assay: Induction of ROS accumulation in human HCT116 cells at 10 uM after 3 hrs by DCFH-DA staining-based fluorescence microscopic analysis; assay type: functional, cell-based; summary of the method: as §3
# [10] = tested on: HCT-8; assay: Antiproliferative activity against human HCT8 cells after 72 hrs by MTT assay; assay type: functional, cell-based; conditions: HCT-8, 72 h; summary of the method: as §1
# [11] = Solubility of compound in phosphate buffer at pH 7.4 after 8 hrs by HPLC analysis; assay type: physicochemical
# Summary of the method: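 Compound was shaken in 50 mM phosphate buffer (pH 7.4) at 20 °C, centrifuged, and the supernatant analysed by HPLC. Conditions were a C18 column, acetonitrile–water 60/40 (v/v) at 1.0 mL/min, with detection at 254 nm. Run in triplicate.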
# [12] = Antiproliferative activity against human CCD-841 cells after 72 hrs by MTT assay; assay type: cell-based; conditions: CCD-841, 72 h; summary of the method: as §1
# [13] = tested on: Mus musculus; assay: Toxicity in BALB/c nude mouse xenografted with human HCT116 cells assessed as loss of body weight at 4 mg/kg, ip administered thrice a week for 6 consecutive weeks; assay type: organism-based; conditions: in vivo
# Summary of the method: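 Lung metastasis model: HCT-116 cells in serum-free medium injected into tail vein of BALB/c nude mice, then randomized and given vehicle or compound ip (1, 2 or 4 mg/kg) three times a week. Body weight recorded weekly, survival monitored (n = 6); mice sacrificed after 40 days and lungs examined by H&E histology.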
# [14] = tested on: HCT-116; assay: Inhibition of TGF-beta1-induced increase in expression levels of snail protein in human HCT116 cells at 50 nM after 48 hrs by Western blot analysis; assay type: functional, cell-based
# Summary of the method: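 HCT-116 cells (1 × 10^6/well, plated overnight) were exposed to TGF-β1 (10 ng/mL) for 48 h, with or without test compound; vehicle was 0.1% DMSO. Lysates (20 μg/lane) were run on 7.5% SDS-PAGE and blotted to PVDF, with primary antibody overnight at 4 °C and HRP/ECL detection. Band densities were normalised to β-actin across three independent experiments.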
# [15] = Half life in Sprague-Dawley rat at 20 mg/kg, iv after 4 hrs by LC-MS/MS analysis; assay type: ADME, organism-based; conditions: in vivo
# [16] = tested on: HCT-116; assay: Inhibition of TGF-beta1-induced decrease in expression levels of E-cadherin protein in human HCT116 cells after 48 hrs by Western blot analysis; assay type: functional, cell-based
# Summary of the method: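 HCT-116 cells treated with or without TGF-β1 (10 ng/mL) for 48 h, with or without test agent. Lysates (20 μg/lane) run on 7.5% SDS-PAGE and transferred to PVDF. Probed for p-Akt (Ser473), Akt, p-GSK-3β (S9), GSK-3β, E-cadherin, MMP-9 and β-actin, detected by ECL. Densitometry relative to β-actin or total protein. Three independent experiments.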
# [17] = Stability of compound in intestinal fluid at pH 6.8 at 1 uM after 4 hrs by LC-MS/MS analysis
# [18] = Acute toxicity in ip dosed ICR mouse assessed as mortality after 14 days; assay type: organism-based; conditions: in vivo
# [19] = tested on: HCT-116; assay: Antitumor activity against human HCT116 cells xenografted in BALB/c nude mouse assessed as reduction in tumor size at 2.5 to 5 mg/kg, ip administered daily for 21 consecutive days; assay type: functional, organism-based; summary of the method: as §2
smiles,measurement,setting,value
COc1cc(/C=C/C(=O)N2CCC=CC2=O)cc(OC)c1OC [PIPLARTINE],IC50,[1],4.62 µM
same,Activity,[2],Non-Toxic
same,inhibition in vivo at 5 mg/kg,[3],60.6%
same,IC50,[4],17.3 µM
same,IC50,[5],2.65 µM
same,Activity,[6],Toxic
same,IC50,[7],8.13 µM
same,IC50,[8],5.05 µM
same,Activity,[9],Active
same,IC50,[10],4.1 µM
same,solubility at 8 h,[11],0.32 µg/mL
same,IC50,[12],44.3 µM
same,Activity,[13],Non-Toxic
same,inhibition,[14],Active
same,half-life,[15],2.87 h
Cc1nc(C)c(/C=C/C(=O)N2CCC=C(Cl)C2=O)nc1C,IC50,[1],0.87 µM
same,Activity,[2],Non-Toxic
same,inhibition in vivo at 5 mg/kg,[3],71.4%
same,IC50,[4],3.43 µM
same,IC50,[5],0.54 µM
same,Activity,[6],Toxic
same,IC50,[7],0.3 µM
same,IC50,[8],0.25 µM
same,inhibition,[16],Dose-dependent effect
same,Stability,[17],Stable
same,LD50 at 336 h,[18],148 mg/kg
same,Activity,[9],Active
same,IC50,[10],1.21 µM
same,solubility at 8 h,[11],74.6 µg/mL
same,IC50,[12],51.6 µM
same,Activity,[19],Active
same,Activity,[13],Non-Toxic
same,half-life,[15],2.17 h
